Bioassay records (PubChem BioAssay)
Mdm2 MdmX PPI: inhibitors of human Mdm2/MdmX interaction; SaOS-2 split-luciferase Mdm2/MdmX complementation, luminescence; inhibition, % at 8 µM; O15151+Q00987; hit rate 3% among 330,000;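 active = inhibition of at least 50% at 8 µM in the primary screen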
Apaf-1 inh: inhibitors of human Apaf-1 apoptosome. O14727. reconstituted apoptosome caspase-3 activity, DEVD-Rh110 fluorescence. inhibition, % at 20 µM. hit rate 0.71% among 330,000; active = inhibition of at least 40% at 20 µM
Target sequence (O14727 whole entry, looked up): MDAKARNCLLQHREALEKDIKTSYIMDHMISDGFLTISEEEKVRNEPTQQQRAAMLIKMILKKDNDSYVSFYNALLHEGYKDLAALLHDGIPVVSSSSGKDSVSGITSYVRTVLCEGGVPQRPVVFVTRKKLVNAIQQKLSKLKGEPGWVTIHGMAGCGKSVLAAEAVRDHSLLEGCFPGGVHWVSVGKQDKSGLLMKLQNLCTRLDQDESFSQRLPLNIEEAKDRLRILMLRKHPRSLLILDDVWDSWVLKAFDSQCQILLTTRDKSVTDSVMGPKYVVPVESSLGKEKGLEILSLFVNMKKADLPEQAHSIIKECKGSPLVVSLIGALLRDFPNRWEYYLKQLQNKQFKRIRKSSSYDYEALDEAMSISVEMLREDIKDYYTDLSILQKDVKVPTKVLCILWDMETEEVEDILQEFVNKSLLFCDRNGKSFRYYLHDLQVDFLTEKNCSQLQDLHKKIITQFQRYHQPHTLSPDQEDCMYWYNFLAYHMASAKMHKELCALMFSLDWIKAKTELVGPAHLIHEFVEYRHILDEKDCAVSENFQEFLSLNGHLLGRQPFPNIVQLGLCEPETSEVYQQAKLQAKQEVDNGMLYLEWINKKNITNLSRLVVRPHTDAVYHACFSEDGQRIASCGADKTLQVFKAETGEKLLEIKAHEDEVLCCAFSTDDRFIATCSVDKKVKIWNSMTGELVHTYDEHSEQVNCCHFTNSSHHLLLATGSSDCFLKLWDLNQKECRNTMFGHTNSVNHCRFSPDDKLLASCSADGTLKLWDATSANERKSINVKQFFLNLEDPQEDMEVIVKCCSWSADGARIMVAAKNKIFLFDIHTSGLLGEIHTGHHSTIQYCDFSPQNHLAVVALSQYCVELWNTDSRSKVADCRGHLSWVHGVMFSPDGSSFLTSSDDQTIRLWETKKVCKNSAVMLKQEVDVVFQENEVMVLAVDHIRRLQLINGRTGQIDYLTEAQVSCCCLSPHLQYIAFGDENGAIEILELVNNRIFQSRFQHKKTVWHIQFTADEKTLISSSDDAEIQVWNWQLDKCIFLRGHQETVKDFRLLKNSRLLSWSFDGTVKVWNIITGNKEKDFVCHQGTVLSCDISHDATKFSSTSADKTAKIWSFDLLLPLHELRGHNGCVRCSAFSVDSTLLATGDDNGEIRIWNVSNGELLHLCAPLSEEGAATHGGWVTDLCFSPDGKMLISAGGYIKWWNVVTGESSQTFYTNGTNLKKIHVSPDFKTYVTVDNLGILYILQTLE
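Material: reconstituted apoptosome with Apaf-1, cytochrome c, caspase-9, procaspase-3, dATP; medium: pH 7.5 Hepes buffer with CHAPS, BSA, DTT; also added: cytochrome c and DEVD-Rh110 substrate; timing: 30 min plus 50 min, RT; signal: Rh110 fluorescence intensity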
UPR CHOP act: activators of apoptotic arm of unfolded protein response (CHOP) | CHO-CHOP luciferase reporter, UPR activation, luminescence; percent of tunicamycin response over DMSO baseline | activation, % at 10 µM | hit rate 0.34% among 330,000;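 active = at 10 µM dose, activation of 40% or more, normalized to positive control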
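Material: CHO-CHOP cells, stable luciferase reporter of PERK-eIF2a-CHOP signalling; quantity: 500 reporter cells seeded per well; buffer or medium: F12 medium containing 10% fetal bovine serum; compound: one dose, 10 µM in 0.5% DMSO; incubation: 6 h compound treatment, 37 °C; measured by: Steady-Glo luciferase luminescence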
XBP1 UPR activ: adaptive UPR (XBP1) activation. AID 463104. hit rate 0.33% among 330,000. activation, % at 20 µM. CHO-XBP1 luciferase reporter, IRE1-XBP1 UPR activation, luminescence; percent of tunicamycin response, DMSO as zero;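 active = versus positive control, 20 µM dose yields 30% or more activation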
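Assay system: CHO-XBP1 luciferase reporter cells; Schedule: 6 h treatment, 37 °C; Detection: glow luminescence from Steady-Glo reagent; Benchmarks: high control tunicamycin 10 µg/mL final, low control DMSO vehicle only.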
UBC13 inh: inhibitors of human UBC13 polyubiquitin chain formation. P61088. TR-FRET. inhibition, % at 20 µM. hit rate 0.47% among 330,000. AID 485273; in the data active = inhibition above about 45%, passing the limit was not always enough; inconclusive = no clear call, values can overlap the other calls
Mdm2 MdmX conf: confirmation of human Mdm2/MdmX interaction inhibitors; shares compounds with Mdm2 MdmX PPI; Mdm2-MdmX binding, luminescent assay; inhibition, % at 8 µM; hit rate 55% among 10,000; in the data active = inhibition above about 40%
FLuc counter: inhibits full-length luciferase, flagging false Mdm2/MdmX hits. shares compounds with Mdm2 MdmX PPI. SaOS-2 full-length luciferase counterscreen, luminescence. inhibition, % at 8 µM. hit rate 77% among 6,200. AID 504607;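 active = mean inhibition at 8 µM reaching about 37%, which flags the compound as non-specific, limit read from the data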;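 also: p53-null SaOS-2 cells with luciferase driven by a doxycycline-inducible promoter; compound on cells about two nights before reading with doxycycline added after day one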
Large screens that a line does not name were inactive (follow-up assays come after a bar, where shown). This is a sample that favours compounds with a hit; in the whole collection about 4.1% have one here.

CC1(C)CC[C@]2(C(=O)O)CC[C@]3(C)C(=CC[C@@H]4[C@@]5(C)CC[C@H](O[C@@H]6O[C@H](C(=O)O)[C@@H](O)[C@H](O[C@@H]7OC[C@H](O)[C@H](O)[C@H]7O)[C@H]6O)C(C)(C)[C@@H]5CC[C@]43C)[C@@H]2C1	Mdm2 MdmX PPI 79 | Mdm2 MdmX conf inactive | FLuc counter 44
O=C1N[C@@H](Cc2ccccc2)C(=O)N2[C@@H]3N(S(=O)(=O)c4ccccc4)c4ccccc4[C@]3(Br)C[C@@H]12	none
Cc1ccc(S(=O)(=O)CCc2nc3ccccc3s2)cc1C	none
O=[N+]([O-])c1c(Nc2cccc(O)c2)cc(Cl)c2nonc12	Mdm2 MdmX PPI 100 | Mdm2 MdmX conf 100 | FLuc counter 51
CCCC[C@@H](CNC)NC[C@H](Cc1ccc(O)cc1)NCCc1ccc(OCC)cc1	Mdm2 MdmX PPI 98 | Mdm2 MdmX conf 52 | FLuc counter 74
CCCN1CCN(CC(=O)NCC(=O)Nc2cccc(C)c2C)CC1	none
CCOC(=O)c1ccc(N2CCOCC2)c(NC(=O)c2c(-c3ccccc3)noc2C)c1	Mdm2 MdmX PPI 60 | Mdm2 MdmX conf 67 | FLuc counter 54
CCN1CCc2c(sc(NC(=O)c3ccc(S(=O)(=O)N4CCCC4)cc3)c2C(=O)NC)C1	Mdm2 MdmX PPI 82.8 | Mdm2 MdmX conf inactive
O=C(O)c1ccc(Nc2cc(Cl)c3nonc3c2[N+](=O)[O-])cc1	none
O=C(COC(=O)Cc1cccs1)Nc1ccccc1	none
CCOC(=O)c1sc(NC(=O)CSc2ccccn2)c(C#N)c1C	Mdm2 MdmX PPI 74 | Mdm2 MdmX conf inactive
CC[C@@]1(C(=O)OC)N[C@H](CN(C)C(=O)Nc2ccc(F)cc2)[C@@H]2C(=O)N(Cc3ccccc3)C(=O)[C@@H]21	none
CC1CCCN(CCCN2C(=O)C3C(C(=O)Nc4cccc(Cl)c4)C4C=CC3(O4)C2C(=O)NC2CCCCC2)C1 (stereo unspecified)	none
COc1ccc(N(C(=O)Cc2cccs2)C(C(=O)NC2CCCC2)c2ccncc2)cc1 (stereo unspecified)	none
COc1ccc(/C=C2/SC(=S)N(CCC(=O)N3CCN(C)CC3)C2=O)cc1	none
CCCCSc1nc(C)cc(SCC(=O)N/N=C/c2ccccc2)n1	none
O=S(=O)(c1ccc(=S)[nH]c1)N1CCCC1	none
O=S(=O)(c1ccc(Cl)cc1)c1cnc2ccccc2n1	Mdm2 MdmX PPI 53 | Mdm2 MdmX conf inactive
CCCCCCSc1ccc(-c2nc3ccc(C)cn3c2NCc2ccccc2)cc1	none
CCN(CC)C(=O)[C@H]1CC(CC(=O)NCc2cccc(C(F)(F)F)c2)C(=O)N2CCc3c([nH]c4ccc(OC)cc34)[C@]12C (stereo partly specified)	none (no result: UBC13 inh)
Cc1cc(Cl)ccc1NC(=O)CCC(=O)N/N=C/c1cc([N+](=O)[O-])ccc1O	Mdm2 MdmX PPI 61.8 | Mdm2 MdmX conf inactive
Cc1ccccc1-c1n[nH]c(=S)n1/N=C/c1c(C)nn(-c2ccccc2)c1C	Mdm2 MdmX PPI 86.8 | Mdm2 MdmX conf 52.6 | FLuc counter 102.6
O=C(Cc1n[nH]c(=O)c2ccccc12)Nc1cc(Cl)ccc1-n1cncn1	none
COc1cc(CCCN2CCNC[C@@H]2c2ccccc2)cc(OC)c1OC	none
Cc1cc(C)c2sc(NNC(=O)c3ccc(S(=O)(=O)N4CCc5ccccc5C4)cc3)nc2c1	Mdm2 MdmX PPI 83 | Mdm2 MdmX conf 85 | FLuc counter 42
COc1ccc2[nH]c3c(c2c1)CCN1C(=O)C(CC(=O)NCC24CC5CC(CC(C5)C2)C4)C[C@H](C(=O)N2CCCCC2)[C@@]31C (stereo partly specified)	none (no result: UBC13 inh)
Cc1onc(-c2ccccc2)c1C(=O)Nc1ncc([N+](=O)[O-])s1	Mdm2 MdmX PPI 73.4 | Mdm2 MdmX conf inactive | FLuc counter 58.9
O=C1NC2(CCCCCC2)C(=O)N1Cc1ccccc1Cl	none
COC(=O)c1sccc1NC(=O)Nc1ccc(F)cc1F	none
O=C(NCCc1ccccc1)C1CCC(CNc2nc(=S)[nH]c3ccccc23)CC1 (stereo unspecified)	Mdm2 MdmX PPI 95.8 | Mdm2 MdmX conf inactive
O=C(NCc1cccs1)C1CCN(c2ccc(S(=O)(=O)N3CCOCC3)cc2Cl)CC1	Mdm2 MdmX PPI 63 | Mdm2 MdmX conf 43 | FLuc counter 91
COc1cc(OC)c2c(-c3cccc(-c4ccc(OC)c(F)c4)c3)cc(=O)oc2c1	Mdm2 MdmX PPI 67.6 (no result: UBC13 inh) | Mdm2 MdmX conf 48.9 | FLuc counter 104.3
Cc1cccc(C)c1NC1=C(Cl)C(=O)OC1OC(C)C (stereo unspecified)	none
O=C1CC(Cc2ccccc2)C(=O)N1CCCn1ccnc1 (stereo unspecified)	none
CC(=O)c1ccc(NS(=O)(=O)c2ccc(-c3cnc(C4CC4)o3)cc2)cc1	none
Cc1nc2c(-c3ccc(F)cc3)cnn2c(N)c1-c1ccccc1	Mdm2 MdmX PPI 91 | Mdm2 MdmX conf 87 | FLuc counter 110
CN(C)C(=O)CCc1ccc2c3c([nH]c2c1)[C@]1(CCC2CCCC2)[C@@H](C(=O)N2CCOCC2)C[C@H](CC(=O)NCc2cccc(C(F)(F)F)c2)C(=O)N1CC3	Mdm2 MdmX PPI 61.1 (no result: UBC13 inh) | Mdm2 MdmX conf 53.1 | FLuc counter 58.9
O=C(NCCC1=CCCCC1)c1coc(=O)c(Br)c1	Mdm2 MdmX PPI 84 | Mdm2 MdmX conf inactive | FLuc counter inactive
CCC(C)(C(=O)Nc1ccc(OC)cc1)N(C)C(=O)Cn1nnnc1N (stereo unspecified)	none
COc1ccc(CCn2c(=N)c(C(=O)NC3CCCC3)cc3c(=O)n4cccc(C)c4nc32)cc1	Mdm2 MdmX PPI 88 | Mdm2 MdmX conf 53 | FLuc counter 58
COc1ccc(Oc2cn[nH]c2-c2ccc(O)cc2O)cc1	none
CCc1ccc(N(CC(=O)Nc2nc3ccc(C)cc3s2)S(=O)(=O)c2c(C)noc2C)cc1	Mdm2 MdmX PPI 60.3 | Mdm2 MdmX conf inactive
CC(C)c1ccc(-c2nc3ccccc3s2)cc1	Mdm2 MdmX PPI 87.4 | Mdm2 MdmX conf 88.5 | FLuc counter inactive
O=C(Nc1cc(Sc2ccccn2)cc([N+](=O)[O-])c1)c1ccc(Cl)cc1	Mdm2 MdmX PPI 52 | Mdm2 MdmX conf inactive
CCCN1C(=O)c2ccccc2NC1c1ccc(OC)cc1OC (stereo unspecified)	none
CCOC(=O)C1=C(NC(=S)NC(=O)c2ccccc2)c2ccccc2CC1(C)CC (stereo unspecified)	Mdm2 MdmX PPI 77 | Mdm2 MdmX conf 66 | FLuc counter 53
C/C(CC(=O)Nc1cc(C)ccn1)=N\NC(=O)c1cccc(C)c1	none
COC(=O)N/N=C/c1cc(N=Nc2ccccc2Cl)ccc1O	none
CCN1CCN(c2cc(C)c3cc(NC(=S)N4CCN(c5ccccc5F)CC4)ccc3n2)CC1	Mdm2 MdmX PPI 80 | Mdm2 MdmX conf 45 | FLuc counter 60
COc1cccc(C(=O)NCCS(=O)(=O)N2CCC(C)CC2)c1	none
